For orientation: fraction remaining means what is left of the initial amount, in per cent. Higher therefore signals greater stability. What is called Kd is the constant that tells how readily two partners part at equilibrium. As usually defined, the MIC is the smallest concentration in the dilution series that meets the test's criterion for growth inhibition. High values mean weaker potency, low ones greater potency. By solubility is commonly meant the concentration that dissolves in the medium under given conditions. Higher therefore signals a readily soluble substance. A word on the half-life: it is the time in which the quantity being followed falls by half.

In brackets after ≈: the same amount, converted by molar mass.

The record followed here is publication PMC4607046 (Journal of the American Chemical Society, 2015).

Data set [1] in a line: Metabolic stability in rat S9. To be noted: liver S9. Format: in vitro ADME.
The target of data set [2] is PBP2a allosteric site (Staphylococcus aureus, UniProt P07944). The data set can be described thus: Intrinsic fluorescence quenching of oxacillin-acylated PBP2a. Format: binding, S. aureus. Summed up:
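PBP2a intrinsic fluorescence was excited at 280 nm and emission spectra were scanned while test compound was titrated to the final concentrations shown. Kd came from nonlinear regression of the change in maximum fluorescence intensity, averaged over three experiments.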

Data set [3] is described as follows: Alkylating agent test.
Data set [4] concerns S. epidermidis ATCC 35547. The data set can be described thus: MIC, in vitro antibacterial activity. Type of data set: cell-based. As to conditions: Staphylococcus epidermidis, ATCC35547.
Data set [5] deals with S. aureus ATCC 29213 RNA synthesis. As to the kind of experiment: Macromolecular synthesis assay, RNA. Type of data set: cell-based, Staphylococcus aureus. To be noted: 0.5 MIC. In a few lines: (§1)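 Logarithmic-phase S. aureus ATCC 29213 was exposed to test compound at 1/2 MIC, and incorporation of radiolabeled precursors was monitored: [methyl-3H]-thymidine (DNA), [5,6-3H]-uridine (RNA) and L-[4,5-3H]-leucine (protein). Controls were ciprofloxacin 0.5 μg/mL (DNA), rifampicin 8 ng/mL (RNA) and tetracycline 31 ng/mL (protein). Maximum inhibition was taken at 80 min for DNA and at 120 min for RNA and protein.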

The test system of data set [6] is S. aureus VRS2. As to the kind of experiment: MIC, in vitro antibacterial activity. Format: cell-based. As to conditions: Staphylococcus aureus, MRSA.
A short description of data set [7]: Metabolic stability in human S9. Type of data set: in vitro ADME. As to conditions: liver S9.
Data set [8] relates to S. aureus VRS1. As to the kind of experiment: MIC, in vitro antibacterial activity. Format: cell-based. As to conditions: Staphylococcus aureus, MRSA.
For data set [9], the system named is S. aureus NRS100. The data set can be described thus: MIC, in vitro antibacterial activity. Format: cell-based. As to conditions: Staphylococcus aureus, MRSA|NRS100.
Data set [10] has as its system PBP2a (pbp2a antisense, MRSA COL). The data set can be described thus: Antisense sensitization, pbp2a antisense in MRSA COL. Format: cell-based, S. aureus. As to conditions: xylose induction.
Data set [11] has as its system E. coli S30 extract translation. Format: biochemical. As to conditions: β-galactosidase assay system.
Data set [12] has as its system T7 transcription. The data set can be described thus: In vitro transcription assay, T7 transcription kit. Format: biochemical.
In data set [13] the test system is S. aureus ATCC 29213. As to the kind of experiment: MIC, in vitro antibacterial activity. Format: cell-based, Staphylococcus aureus.
Data set [14] in a line: Water solubility. Format: physicochemical. In a few lines: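 Test compound tested as its sodium salt, dissolved in water.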
Data set [15] is described as follows: Pharmacokinetics after single iv or po dose. Type of data set: in vivo, mice.
Data set [16] has as its system S. aureus ATCC 29213 protein synthesis. The data set can be described thus: Macromolecular synthesis assay, protein. Format: cell-based, Staphylococcus aureus. To be noted: 0.5 MIC. In a few lines:
as §1

In data set [17] the test system is S. aureus ATCC 29213 DNA synthesis. As to the kind of experiment: Macromolecular synthesis assay, DNA. Format: cell-based, Staphylococcus aureus. As to conditions: 0.5 MIC. Summed up: as §1
For data set [18], the system named is S. aureus NRS119. As to the kind of experiment: MIC, in vitro antibacterial activity. Format: cell-based. As to conditions: Staphylococcus aureus, MRSA|NRS119.
A short description of data set [19]: Glutathione adduct formation. Type of data set: in vitro ADME.
The subject of data set [20] is S. aureus ATCC 29213 cell-wall biosynthesis. As to the kind of experiment: Macromolecular synthesis assay, cell wall. Format: cell-based, Staphylococcus aureus. As to conditions: 2 at 0.5 MIC. In a few lines:
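Logarithmic-phase S. aureus ATCC 29213 was treated with test compound at 1/2 MIC. Peptidoglycan synthesis was followed as D-[2,3-3H]-alanine incorporation into cell wall, with fosfomycin (16 μg/mL) as control. Maximum inhibition was taken at 120 min.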

The test system of data set [21] is PBP1 (pbpA antisense, MRSA COL). As to the kind of experiment: Antisense sensitization, pbpA antisense in MRSA COL. Format: cell-based, S. aureus. To be noted: xylose induction.
Data set [22] concerns S. aureus NRS120. The data set can be described thus: MIC, in vitro antibacterial activity. Format: cell-based. To be noted: Staphylococcus aureus, MRSA|NRS120.
Data set [23] is described as follows: Hemolysis of red blood cells. Format: cell-based.
Data set [24] has as its system HepG2 cells. The data set can be described thus: XTT cell proliferation assay. Format: cell-based. As to conditions: Homo sapiens, HepG2, read-out: IC50, XTT cell proliferation assay. A general note: Tetrazolium dyes change colour on reduction, which living cells bring about.
In data set [25] the target is PBP2a (Staphylococcus aureus, UniProt P07944). The data set can be described thus: Bocillin FL competition assay, purified recombinant PBP2a. Type of data set: binding, S. aureus. In a few lines:
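Recombinant purified PBP2a (1 μM) was labeled with fluorescent Bocillin FL (20 μM) in the presence of increasing amounts of test compound (μg/mL). Competition was read as loss of fluorescence labeling of the active site, and an apparent IC50 was derived.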

Data set [26] can be described thus: Stability in mouse plasma. Format: in vitro ADME.
The test system of data set [27] is S. aureus NRS70. As to the kind of experiment: MIC, in vitro antibacterial activity. Format: cell-based. As to conditions: Staphylococcus aureus, MRSA|NRS70.
Data set [28] has as its system S. aureus NRS123. The data set can be described thus: MIC, in vitro antibacterial activity. Type of data set: cell-based. As to conditions: Staphylococcus aureus, MRSA|NRS123.
The subject of data set [29] is S. aureus NRS128. The data set can be described thus: MIC, in vitro antibacterial activity. Type of data set: cell-based. To be noted: Staphylococcus aureus, MSSA|NRS128.
Data set [30] deals with E. faecium. The data set can be described thus: MIC, ESKAPE panel. Format: cell-based, Enterococcus faecium.
For data set [31], the system named is Gram-negative bacteria of our panel. The data set can be described thus: Antibacterial activity, E. coli and ESKAPE panel. Type of data set: cell-based. To be noted: Gram-negative bacteria of the E. coli/ESKAPE panel.
The mark [32] stands for this setting: Staphylococcus aureus, ATCC29213|MSSA.
[33] abbreviates: experiment with meropenem control.

Chain of PBP2a (P07944 whole entry): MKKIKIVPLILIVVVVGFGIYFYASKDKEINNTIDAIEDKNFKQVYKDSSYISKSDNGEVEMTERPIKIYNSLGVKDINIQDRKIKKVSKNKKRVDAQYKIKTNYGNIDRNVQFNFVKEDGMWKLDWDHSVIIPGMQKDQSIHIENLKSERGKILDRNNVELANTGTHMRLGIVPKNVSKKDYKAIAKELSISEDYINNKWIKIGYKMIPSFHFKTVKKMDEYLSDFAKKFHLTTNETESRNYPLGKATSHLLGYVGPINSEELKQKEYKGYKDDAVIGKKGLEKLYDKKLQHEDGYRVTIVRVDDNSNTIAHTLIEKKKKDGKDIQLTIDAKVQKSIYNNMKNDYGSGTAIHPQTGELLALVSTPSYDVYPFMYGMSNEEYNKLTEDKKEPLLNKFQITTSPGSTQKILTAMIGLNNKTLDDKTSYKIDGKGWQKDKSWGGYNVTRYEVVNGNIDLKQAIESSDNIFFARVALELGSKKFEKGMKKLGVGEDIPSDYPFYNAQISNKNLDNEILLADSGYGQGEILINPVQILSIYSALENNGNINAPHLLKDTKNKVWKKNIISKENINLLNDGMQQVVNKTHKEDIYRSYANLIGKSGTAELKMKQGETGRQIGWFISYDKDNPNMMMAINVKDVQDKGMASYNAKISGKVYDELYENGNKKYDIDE
Chain of PBP2a allosteric site (P07944 whole entry): as above

With `N#Cc1ccc(/C=C/c2nc3ccccc3c(=O)n2-c2cccc(C(=O)O)c2)cc1` [compound 2, (E)-3-(3-carboxyphenyl)-2-(4-cyanostyryl)quinazolin-4(3H)-one], the amount remaining at 1 h in data set [1] and in data set [7] was 100% each time. This compound also gave a Kd in [2] of 17.5 µM. Besides, the alkylating agent entry in data set [3] is recorded as “not an alkylating agent”. The MIC in [4] was 1 µg/mL (≈ 2.54 µM); in data set [6], 2 µg/mL (≈ 5.08 µM); in data set [8], 16 µg/mL (≈ 40.7 µM); in [9], 16 µg/mL (≈ 40.7 µM); in data set [13] (setting [32]) it was 2 µg/mL (≈ 5.08 µM); in data set [18] it was 8 µg/mL (≈ 20.3 µM). Moreover, the MIC in [22] was 8 µg/mL (≈ 20.3 µM); in data set [27], 2 µg/mL (≈ 5.08 µM); in data set [28], 2 µg/mL (≈ 5.08 µM); in data set [29], 4 µg/mL (≈ 10.2 µM). Moreover, in data set [5], the “effect on transcription (RNA synthesis, [5,6-3H]-uridine incorporation)” value was “did not significantly affect”. For the same compound, in data set [10], the “sensitization on attenuation of PBP2a expression” value was “sensitized the strain”. Moreover, the “inhibition of in vitro translation” value in [11] is “did not show inhibition”. Besides, the “inhibition of in vitro transcription” value in [12] was “did not show inhibition”. The compound also gave a solubility in data set [14] of 8000 µg/mL (≈ 20300 µM). Moreover, the maximum concentration in data set [15] (mice, single 10 mg/kg oral (po) dose) came out at 1.29 µg/mL. The “time plasma levels sustained above MIC” value in data set [15] (mouse, in vivo, iv, 10 mg/kg) is listed as 2 h. Moreover, the clearance in data set [15] (mouse, plasma, iv, 10 mg/kg) worked out at 6.87 mL/min/kg. The half-life in data set [15] (mouse, plasma, iv, 10 mg/kg) is greater than 20 h; in data set [15] (mouse, plasma, po, 10 mg/kg) it was greater than 20 h. Besides, the “effect on translation (protein synthesis, L-[4,5-3H]-leucine incorporation)” value in data set [16] is reported as “did not significantly affect”. Further, the “effect on replication (DNA synthesis, [methyl-3H]-thymidine incorporation)” value in data set [17] is given as “did not significantly affect”. Also, the glutathione adduct formation entry in data set [19] is “did not form glutathione adducts”. Further, the “inhibition of cell-wall biosynthesis (D-[2,3-3H]-alanine incorporation)” value in data set [20] (experiment with fosfomycin control, fosfomycin 16 μg/mL, 120 min) is reported as 51 ± 12%; in [20] (setting [33]), 61 ± 4%. For the same compound, the “sensitization on attenuation of PBP1 expression” value in [21] is listed as “sensitized the strain”. For the same compound, in [23], the hemolysis at 50 μg/mL was less than 1%. The results for the IC50 in data set [24] and in data set [25] were 63 ± 1 µg/mL (≈ 160 µM) and 356 µM, respectively. Besides, the “half-life in mouse plasma” value in data set [26] is listed as 141 h.

`N#Cc1ccc(/C=C/c2nc3ccccc3c(=O)n2-c2cccc(C(=O)O)c2)cc1` [compound 1]: the minimum inhibitory concentration (MIC) was 16 µg/mL (≈ 40.7 µM) in data set [30] and 2 µg/mL (≈ 5.08 µM) in data set [13] (S. aureus ATCC 29213, quality control MSSA strain). In addition, in [31], the “activity against Gram-negative bacteria” value is reported as “did not have activity”.

On to `C[C@@H](O)[C@H]1C(=O)N2C(C(=O)O)=C(SCCN=CN)C[C@H]12` [imipenem], for which the “sensitization on attenuation of PBP2a expression” value in [10] is “sensitized the strain”. For the same compound, the “sensitization on attenuation of PBP1 expression” value in [21] is listed as “sensitized the strain”.

For the compound `CC(=O)NC[C@H]1CN(c2ccc(N3CCOCC3)c(F)c2)C(=O)O1` [linezolid], the MIC was found to be 1 µg/mL (≈ 2.96 µM) in data set [4]; 2 µg/mL (≈ 5.93 µM) in data set [6]; 2 µg/mL (≈ 5.93 µM) in data set [8]; 2 µg/mL (≈ 5.93 µM) in [9]; 4 µg/mL (≈ 11.9 µM) in [13] (setting [32]); 32 µg/mL (≈ 94.9 µM) in [18]. Also, the MIC was 32 µg/mL (≈ 94.9 µM) in data set [22], 1 µg/mL (≈ 2.96 µM) in data set [27], 2 µg/mL (≈ 5.93 µM) in data set [28] and 1 µg/mL (≈ 2.96 µM) in data set [29].

Take `C[C@@H](O)[C@H]1C(=O)N2C(C(=O)O)=C(S[C@@H]3CN[C@H](C(=O)N(C)C)C3)[C@H](C)[C@H]12` [meropenem, reference compound]: the “inhibition of cell-wall biosynthesis (D-[2,3-3H]-alanine incorporation)” value in data set [20] (setting [33]) is listed as 64 ± 2%.

`CCO/N=C(\C(=O)N[C@@H]1C(=O)N2C(C(=O)[O-])=C(Sc3nc(-c4cc[n+](C)cc4)cs3)CS[C@H]12)c1nsc(N)n1` [ceftaroline]: the “sensitization on attenuation of PBP2a expression” value in [10] is on record as “sensitized the strain”. The “sensitization on attenuation of PBP1 expression” value in [21] is given as “sensitized the strain”.

For the compound `CN[C@H](CC(C)C)C(=O)N[C@H]1C(=O)N[C@@H](CC(N)=O)C(=O)N[C@H]2C(=O)N[C@H]3C(=O)N[C@H](C(=O)N[C@H](C(=O)O)c4cc(O)cc(O)c4-c4cc3ccc4O)[C@H](O)c3ccc(c(Cl)c3)Oc3cc2cc(c3O[C@@H]2O[C@H](CO)[C@@H](O)[C@H](O)[C@H]2O[C@H]2C[C@](C)(N)[C@H](O)[C@H](C)O2)Oc2ccc(cc2Cl)[C@H]1O` [vancomycin], the minimum inhibitory concentration (MIC) was 16 µg/mL (≈ 11 µM) in [4]; 64 µg/mL (≈ 44.2 µM) in data set [6]; 512 µg/mL (≈ 353 µM) in [8]; 2 µg/mL (≈ 1.38 µM) in data set [9]; 1 µg/mL (≈ 0.69 µM) in [13] (setting [32]); 2 µg/mL (≈ 1.38 µM) in data set [18]. Also, the MIC in data set [22] amounted to 2 µg/mL (≈ 1.38 µM); in data set [27], 1 µg/mL (≈ 0.69 µM); in [28], 1 µg/mL (≈ 0.69 µM); in [29], 1 µg/mL (≈ 0.69 µM).

Regarding `Cc1onc(-c2ccccc2)c1C(=O)N[C@@H]1C(=O)N2[C@@H]1SC(C)(C)[C@@H]2C(=O)O` [oxacillin], the minimal inhibitory concentration (MIC) in data set [4] stood at 128 µg/mL (≈ 319 µM); in [6], 256 µg/mL (≈ 638 µM); in [8] it was 512 µg/mL (≈ 1280 µM); in [9], 512 µg/mL (≈ 1280 µM); in data set [13] (setting [32]), 0.25 µg/mL (≈ 0.623 µM); in data set [18], 512 µg/mL (≈ 1280 µM). Moreover, the minimal inhibitory concentration (MIC) worked out at 512 µg/mL (≈ 1280 µM) in [22], 32 µg/mL (≈ 79.7 µM) in data set [27], 32 µg/mL (≈ 79.7 µM) in data set [28] and 0.5 µg/mL (≈ 1.25 µM) in data set [29].
